Data reported in the array DNA melting data of Ke et al. (doi:10.1101/2024.01.08.574731).

Assays:
[1] = folding enthalpy; higher = less favourable; fluorescence melt of hairpins on a sequencing array, two-state fit; conditions: sodium 0.088 M
In short: (§1)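 Bootstrapped two-state fits yielded melting temperature and folding enthalpy for library hairpins. Cy3 fluorescence, with annealed Cy3 and quencher oligos, was imaged on a sequenced MiSeq flow cell in 50 mM Na-HEPES pH 8.0, 25 mM NaCl in 2.5 °C steps up to 60 °C, and normalised to pre-quench Cy3 and to control constructs. Four replicates were combined by inverse variance, and fitted temperatures were raised by 9.35 °C to match UV melts.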

[2] = melting temperature; fluorescence melt of hairpins on a sequencing array, two-state fit, raised by 9.35 °C to match UV melts; conditions: sodium 0.088 M
In short: as §1

| Sequence | folding enthalpy [1] [kcal/mol] | Tm [2] [°C] |
| --- | --- | --- |
| GACCCGGGAAACCGGACC (..((((....))))..) | -10.3 | 30.3 |
| GACCCGGGAAACTGGGTC (((((.(....).))))) | -37.3 | 59.2 |
| GACCCTGAAAAGGGTC ((((((....)))))) | -33.7 | 67.5 |
| GACCGAGGAAACTCAGTC (((.(((....))).))) | -21 | 34.4 |
| GACCGCCGAAAGGCGTC (((.(((....)))))) | -8.69 | 45.4 |
| GACCGCGAAAGCGGCGTC ((((((....)))..))) | -9.59 | 51.3 |
| GACCGCGAAAGCGTGTC ((((((....))).))) | -21.2 | 63.5 |
| GACCGGACGAAAGTCGTC (((..(((....)))))) | -12.1 | 37.1 |
| GACCGTACGAAAGTAGTC (((..(((....)))))) | -13.1 | 26.5 |
| GACCTAGGAAACTGGGTC ((((.((....)).)))) | -35 | 49.6 |
| GACCTCCCGAAAGGGGTC (((..(((....)))))) | -15.2 | 40 |
| GACCTCGGAAACAAGGTC (((((.(....).))))) | -32.1 | 40.9 |
| GACCTCGGAAACGGGGTC ((((.((....)).)))) | -46.4 | 55.9 |
| GACCTGACGAAAGTCGTC (((..(((....)))))) | -9.44 | 35.9 |
| GACCTGGGAAACCGGGTC ((((.((....)).)))) | -44.8 | 57.1 |
| GACCTTACGAAAGTAGTC (((..(((....)))))) | -11 | 25.2 |
| GACGAACGAAAGTTAGTC (((.(((....))).))) | -35.8 | 49.9 |
| GACGAAGCGAAAGCTGTC (((..(((....)))))) | -16.7 | 45.4 |
| GACGACCCGAAAGGGGTC (((..(((....)))))) | -10.1 | 42.3 |
| GACGACGAAAGTCTAGTC ((((((....)))..))) | -23.8 | 41.8 |
| GACGACGGAAACGTCACC (..((((....))))..) | -11.5 | 35.4 |
| GACGAGCGAAAGCTAGTC (((.(((....))).))) | -31 | 56.8 |
| GACGAGGGAAACCTTGTC (((.(((....))).))) | -31.4 | 48.1 |

| Sequence | folding enthalpy [1] [kcal/mol] | Tm [2] [°C] |
| --- | --- | --- |
| GACGATACGAAAGTAGTC (((..(((....)))))) | -17 | 36.1 |
| GACGATCCGAAAGGAGTC (((..(((....)))))) | -22.1 | 39.8 |
| GACGCAGGAAACCACGTC ((((..(....)..)))) | -16.3 | 34.9 |
| GACGCAGGAAACTACGTC ((((.((....)).)))) | -26.6 | 43.5 |
| GACGCAGGAAACTGCATC ((.((((....)))).)) | -13.5 | 36.2 |
| GACGCCGAAAGGCAAGTC ((((((....)))..))) | -19.7 | 48.9 |
| GACGCCGAAAGGCACGTC ((((((....)))..))) | -13.4 | 48.5 |
| GACGCCGAAAGGCCGTC ((((((....))).))) | -18.7 | 61.4 |
| GACGCCGGAAACAGCGCC (.(((.(....).))).) | -17.8 | 31.8 |
| GACGCCGGAAACAGCGTC (((((.(....).))))) | -35.9 | 54.8 |
| GACGCCGGAAACGGCGCC (.(((((....))))).) | -10.5 | 56.9 |
| GACGCTGGAAACAGCGCC (.(((((....))))).) | -12.4 | 53 |
| GACGCTGGAAACGGTGTC (((.(.(....).).))) | -28.9 | 42.1 |
| GACGGAGCGAAAGCTGTC (((..(((....)))))) | -18.9 | 41.8 |
| GACGGCGAAAGCCAGTC ((((((....))).))) | -22.7 | 60.2 |
| GACGGCGAAAGCCCTGTC ((((((....)))..))) | -13.6 | 38.6 |
| GACGGCGAAAGCCGGGTC ((((((....)))..))) | -11.3 | 68.2 |
| GACGGCGAAAGCCGGTC ((((((....))).))) | -11.6 | 64 |
| GACGGCGAAAGCCTAGTC ((((((....)))..))) | -16.7 | 47.4 |
| GACGGCGAAAGCCTCGTC ((((((....)))..))) | -13.1 | 56.4 |
| GACGGCGGAAACGCTGTC (((.(((....))).))) | -37.5 | 64.7 |
| GACGGGCGAAAGCCGGTC (((.(((....))).))) | -25.9 | 65.5 |
| GACGGGGAAACCCGTC ((((((....)))))) | -37.9 | 68 |

| Sequence | folding enthalpy [1] [kcal/mol] | Tm [2] [°C] |
| --- | --- | --- |
| GACGGGGGAAACCCCGCC (.(((((....))))).) | -12.5 | 50.5 |
| GACGGGGGAAACCCTGTC (((.(((....))).))) | -37.1 | 54.4 |
| GACGGTGGAAACACCATC ((.((((....)))).)) | -16.2 | 36.5 |
| GACGGTGGAAACACTGTC (((.(((....))).))) | -45.8 | 52.1 |
| GACGTACGAAAGTAAGTC (((.(((....))).))) | -29.2 | 50.6 |
| GACGTCACGAAAGTGGTC (((..(((....)))))) | -15 | 35.6 |
| GACGTGCCGAAAGGCGTC (((..(((....)))))) | -13.3 | 46.8 |
| GACGTGCGAAAGCAAGTC (((.(((....))).))) | -31.5 | 60.5 |
| GACGTGGGAAACCACGTC (((((((....))))))) | -37.1 | 68.8 |
| GACGTGGGAAACTACGTC (((((.(....).))))) | -38.4 | 52.5 |
| GACGTTGGAAACAATGTC (((.(((....))).))) | -37.3 | 48.4 |
| GACTAAGGAAACTTAGCC (.(((((....))))).) | -20.4 | 31.3 |
| GACTACCCGAAAGGGGTC (((..(((....)))))) | -11.3 | 38.3 |
| GACTACGAAAGTATAGTC ((((((....)))..))) | -23.3 | 36.8 |
| GACTACGAAAGTATGGTC ((((((....)))..))) | -19.5 | 34.4 |
| GACTACGAAAGTATTGTC ((((((....)))..))) | -15.2 | 29.6 |
| GACTACGGAAACGTAGTC (((((((....))))))) | -37.8 | 61.4 |
| GACTATGGAAACATAGCC (.(((((....))))).) | -22.6 | 35.7 |
| GACTCACGAAAGTGGGTC (((.(((....))).))) | -41.1 | 57.6 |
| GACTCAGAAATGAGTC ((((((....)))))) | -35.9 | 54.5 |
| GACTCAGGAAACTGAATC ((.((((....)))).)) | -16.3 | 27.7 |
| GACTCAGGAAACTGAGCC (.(((((....))))).) | -16.5 | 43.6 |
| GACTCCCGAAAGGGCGTC (((.(((....))).))) | -27.3 | 53.5 |

| Sequence | folding enthalpy [1] [kcal/mol] | Tm [2] [°C] |
| --- | --- | --- |
| GACTCCCGAAAGGGGTC (((.(((....)))))) | -24.9 | 50.8 |
| GACTCCGAAAGGACAGTC ((((((....)))..))) | -19.2 | 37.9 |
| GACTCCGAAAGGACGTC ((((((....))).))) | -30.8 | 49.9 |
| GACTCCGGAAACGGAACC (..((((....))))..) | -8.88 | 26.1 |
| GACTCCGGAAACGGGGTC (((.(((....))).))) | -38 | 57.2 |
| GACTCGCGAAAGCGCGTC (((.(((....))).))) | -23.6 | 55.9 |
| GACTCGGAAACGAGTC ((((((....)))))) | -32.8 | 66.4 |
| GACTCGGGAAACCGAGCC (.(((((....))))).) | -17 | 47.8 |
| GACTCTGGAAACAGAGCC (.(((((....))))).) | -18.3 | 43 |
| GACTCTGGAAACAGAGTC (((((((....))))))) | -34.3 | 63.9 |
| GACTGAGGAAACTTAGTC ((((.((....)).)))) | -26.3 | 39.4 |
| GACTGCGAAAGCAACGTC ((((((....)))..))) | -15.2 | 38.8 |
| GACTGCGAAAGCACTGTC ((((((....)))..))) | -12.8 | 39.9 |
| GACTGCGAAAGCATTGTC ((((((....)))..))) | -10.4 | 42 |
| GACTGGACGAAAGTCGTC (((..(((....)))))) | -12.4 | 46.8 |
| GACTGGGAAACCAGTC ((((((....)))))) | -35.1 | 60.1 |
| GACTGGGGAAACCCAGCC (.(((((....))))).) | -15.4 | 44.7 |
| GACTGGGGAAACCTAGTC ((((.((....)).)))) | -32.8 | 47.8 |
| GACTGTACGAAAGTAGTC (((..(((....)))))) | -28.8 | 36.9 |
| GACTGTCCGAAAGGAGTC (((..(((....)))))) | -14.6 | 36.1 |
| GACTGTGGAAACACAGTC (((((((....))))))) | -37.5 | 66.5 |
| GACTGTGGAAACATAGTC ((((.((....)).)))) | -28.5 | 45.2 |
